Data as given in ChEMBL document CHEMBL1811907, “Chemical and biological evaluation of dipeptidyl boronic acid proteasome inhibitors for use in prodrugs and pro-soft drugs targeting solid tumors” (J Med Chem, 2011).

Experiments:
[1] = Inhibition of chymotrypsin-like activity of 20S proteasome using suc-LLVY-AMC as substrate preincubated for 10 mins before substrate addition at pH 2.0 by fluorescence assay
Outline: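 Inhibitor from 0.1 M ethanol stock diluted into pH 2.0 buffer (0.148 M HCl, 0.052 M KCl) and equilibrated overnight at room temperature (24 h per text). 20S proteasome SDS-activated, preincubated 10 min with inhibitor; Suc-LLVY-AMC added; fluorescence (ex 360/em 460 nm) read after 30 min. Assay-well pH checked. Quadruplicates; variable-slope sigmoidal fit.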

[2] = Inhibition of chymotrypsin-like activity of 20S proteasome using suc-LLVY-AMC as substrate preincubated for 10 mins before substrate addition at pH 7.6 by fluorescence assay
Outline: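 Inhibitor from 0.1 M ethanol stock diluted into pH 7.6 buffer (25 mM HEPES, 0.5 mM EDTA) and equilibrated overnight at room temperature (24 h per text). SDS-activated 20S proteasome preincubated 10 min with inhibitor before Suc-LLVY-AMC; fluorescence ex 360/em 460 nm after 30 min. Quadruplicates; variable-slope sigmoidal fit.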

[3] = Inhibition of intracellular chymotrypsin-like activity of 20S proteasome in human HEK293 cells after 24 hrs by fluorescence plate reader; type: cell-based; settings: HEK293, 24 h
Outline: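 HEK 293 ZsGreen proteasome-sensor cells (stable ZsGreen–ornithine decarboxylase degron fusion, G418 maintenance) seeded 3.2 × 10⁴ per well, grown 24 h. Then 24 h with inhibitor at 37 °C, 5% CO₂. Cells lysed in HEPES/EDTA/5% Triton buffer for 1 h; fluorescence ex 485/em 535 nm. Quadruplicates; variable-slope sigmoidal fit.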

HEK293 = test: Ratio of IC50 for intracellular chymotrypsin-like activity of 20S proteasome in human HEK293 cells to IC50 for in vitro chymotrypsin-like activity of 20S proteasome; type: cell-based
[4] = Cytotoxicity against human FSCLL cells after 24 hrs by MTT assay; type: cell-based
Outline: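 Cells seeded at 3.2 × 10⁴ per well, grown 24 h at 37 °C, 5% CO₂, then exposed to inhibitor dilutions 24 h. Inhibitor from 0.1 M ethanol stock, pre-equilibrated overnight in pH 2.0 or pH 7.6 buffer. MTT (5 mg/mL) added for 3 h; formazan dissolved overnight in acidic Triton/isopropanol; A570 read. Quadruplicates; variable-slope sigmoidal fit.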

[5] = Ratio of CC50 for human follicular small-cell lymphocytic leukemia cells to IC50 for chymotrypsin-like activity of 20S proteasome at pH 2.0
[6] = Ratio of CC50 for human follicular small-cell lymphocytic leukemia cells to IC50 for intracellular chymotrypsin-like activity of 20S proteasome in human HEK293 cells

| Compound | IC50 [1] [nM] | IC50 [2] [nM] | IC50 [3] [nM] | Ratio IC50 (HEK293) | CC50 at 24 h [4] [nM] | Ratio CC50/IC50 [5] | Ratio CC50/IC50 [6] |
| --- | --- | --- | --- | --- | --- | --- | --- |
| CC(C)C[C@H](NC(=O)[C@@H](N)Cc1ccccc1F)B(O)O | 76 | 140 | 3100 | 41 |  |  |  |
| CC(C)C[C@H](NC(=O)[C@@H](N)CC(C(=O)O)C(=O)O)B(O)O | 600 | 3000 | > 10000 | > 20 |  |  |  |
| CC(C)C[C@H](NC(=O)[C@@H](N)Cc1ccc(-c2ccccc2)cc1)B(O)O | 50 | 400 | 1400 | 30 |  |  |  |
| CC(C)C[C@H](NC(=O)[C@@H](N)Cc1cnc[nH]1)B(O)O | 510 | 5200 | > 1000 | > 20 |  |  |  |
| CC(C)C[C@H](NC(=O)[C@@H](N)C(C)(C)C)B(O)O | 100 | 150 | > 10000 | > 110 | 710 | 7 | <0.07 |
| CC(C)C[C@H](NC(=O)[C@@H](NC(=O)c1cnccn1)C(C)(C)O)B(O)O | 34 | 28 | 520 | 15 |  |  |  |
| CCC[C@H](N)C(=O)N[C@@H](CC(C)C)B(O)O | 110 | 540 | > 10000 | > 90 | 1100 | 10 | <0.1 |
| CC(C)C[C@H](NC(=O)[C@@H](N)C1CCCCC1)B(O)O | 240 | 900 | > 10000 | > 40 |  |  |  |
| CC(C)C[C@H](NC(=O)[C@@H](N)CC(N)=O)B(O)O | 63 | 770 | > 10000 | > 160 |  |  |  |
| CC(C)C[C@H](NC(=O)[C@@H](N)Cc1ccc(F)c(F)c1)B(O)O | 81 | 150 | 2100 | 26 |  |  |  |
| CCCC[C@H](N)C(=O)N[C@@H](CC(C)C)B(O)O | 75 | 300 | > 10000 | > 130 | 950 | 13 | <0.1 |
| CC(C)C[C@H](NC(=O)[C@@H](N)Cc1ccc(F)cc1)B(O)O | 60 | 130 | > 10000 | > 170 | 79 | 1.3 | <0.01 |
| CC(C)C[C@H](NC(=O)[C@@H](N)[C@@H](C)O)B(O)O | 80 | 450 | > 10000 | > 120 | 2500 | 30 | <0.3 |
| CC(C)C[C@H](NC(=O)[C@@H](N)C(C)(C)O)B(O)O | 90 | 150 | > 10000 | > 110 |  |  |  |
| CC(C)C[C@H](NC(=O)[C@@H](N)Cc1ccc(O)cc1)B(O)O | 42 | 120 | > 10000 | > 240 | 160 | 4 | <0.02 |
| CC(C)C[C@H](NC(=O)[C@@H](N)Cc1ccc2ccccc2c1)B(O)O | 33 | 220 | 450 | 13 |  |  |  |
| CC(C)C[C@H](NC(=O)[C@@H](N)Cc1c[nH]c2ccccc12)B(O)O | 29 | 100 | > 1000 | > 30 | 400 | 14 | <0.4 |
| CNCC(=O)N[C@@H](CC(C)C)B(O)O | 39 | 2200 | > 10000 | > 260 | 160 | 4.1 | <0.07 |
| CC(C)C[C@H](NC(=O)CN(C)C)B(O)O | 36 | 610 | > 10000 | > 280 |  |  |  |
| CC(C)C[C@H](NC(=O)[C@H](CO)NC(=O)c1cnccn1)B(O)O | 16 | 18 | 2500 | 150 | 210 | 13 | 0.08 |
| CC(C)C[C@H](NC(=O)[C@@H](N)Cc1c(F)c(F)c(F)c(F)c1F)B(O)O | 170 | 470 | 3300 | 20 |  |  |  |
| CC(C)C[C@H](NC(=O)[C@@H](N)Cc1cc(F)cc(F)c1)B(O)O | 43 | 100 | 790 | 18 | 47 | 1 | 0.06 |
| CC(C)C[C@H](NC(=O)CNC(=O)c1cnccn1)B(O)O | 110 | 180 | 1800 | 16 |  |  |  |
| CC(C)C[C@H](NC(=O)[C@@H](N)CO)B(O)O | 190 | 1100 | > 10000 | > 50 | 1700 | 8.9 | <0.2 |
| CC[C@H](N)C(=O)N[C@@H](CC(C)C)B(O)O | 110 | 300 | > 10000 | > 90 | 1500 | 14 | <0.2 |
| CC(C)C[C@H](NC(=O)[C@@H](N)CC(C)C)B(O)O | 66 | 170 | > 10000 | > 150 |  |  |  |
| CC(C)C[C@H](NC(=O)[C@@H](N)Cc1cccc2ccccc12)B(O)O | 26 | 120 | 150 | 6 | 11 | 0.4 | 0.07 |
| CC(C)C[C@H](NC(=O)[C@@H](N)Cc1cccc(F)c1)B(O)O | 82 | 110 | 1300 | 16 |  |  |  |
| CC(C)C[C@H](NC(=O)[C@@H](N)C(c1ccccc1)c1ccccc1)B(O)O | 110 | 350 | 1000 | 9 |  |  |  |
| CC(C)C[C@H](NC(=O)[C@@H](NC(=O)c1cnccn1)[C@@H](C)O)B(O)O | 12 | 25 | 790 | 65 | 100 | 8 | 0.12 |
